# Screening results (PubChem)
# KCNQ1 pot – potentiators or activators of KCNQ1 channel, primary screen, cell-based, thallium flux, high-throughput; Potassium voltage-gated channel subfamily KQT member 1 (Homo sapiens), P51787; CHO-K1 KCNQ1, thallium flux FluxOR fluorescence; stronger effect = higher value; B-score at 10 µM; 310,000 compounds, 0.35% hits;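 active = fluorescence ratio B-score, a plate-corrected score, at least three library SD, with initial intensity B-score within 5 SD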
#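 System: CHO-K1 cells stably expressing KCNQ1 / Medium: assay buffer for compound exposure, DMSO matched across wells / Reagent: thallium- and potassium-containing depolarizing buffer / Compound: one concentration, matched DMSO / Incubation: 20 min compound pretreatment at room temperature / Measured by: kinetic FluxOR fluorescence, 10 s baseline plus 110 s post-stimulus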
# AI-2 QS modul – Vibrio harveyi AI-2 quorum sensing modulators, primary screen, JMH597 strain, luminescence/OD600 ratio; Vibrio harveyi JMH597 AI-2 luminescence/OD600 ratio, 9 h; stronger effect = lower value; strain lacks LuxN and CqsS sensors; 0 = neutral-control median; activity change, % at 7.5 µM; 300,000 compounds, 0.4% hits; in the data active = activity change below about -75%, passing the limit was not always enough; inconclusive = no clear call, values can overlap the other calls;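 also: luminescence divided by OD600 gain over 9 h not by final OD600 alone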
# SUMO Mot1 rescue – yeast Mot1-301 growth rescue at high temperature, primary screen, SUMOylation pathway inhibitor project, S. cerevisiae, ATP luminescence, 38.5C; AID 2716, 2010; growth rescue, % at 18.8 µM; S. cerevisiae Mot1-301 growth rescue; percent above DMSO median, 100 means doubled; 320,000 compounds, 1% hits;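 active = every valid replicate shows activation above 250% relative to neutral control wells; inactive = the rest, any valid replicate at or below 250%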;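 also: OY570 slx delta 5 strain wells were the positive control but not used for scaling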
# Cl transport mod – KCC2 cotransporter modulators, thallium flux, primary screen, cell-based, HEK293 KCC2, FluoZin-2 fluorescence, MLSMR; AID 1456, 2008; Solute carrier family 12 member 5 (Homo sapiens), Q9H2X9; B-score of Tl+ flux slope (higher = more flux/activation; lower = inhibition) at 10 µM; 190,000 compounds, 2.2% hits; KCC2 cells, thallium flux FluoZin-2 fluorescence;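 active = thallium flux slope and its plate-corrected score both differing from the plate sample mean at a set confidence after two filtering rounds, in either direction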;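 also: slope of fluorescence scaled to starting intensity during 10 to 20 s after thallium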
# Target sequence (Q9H2X9 whole entry, looked up): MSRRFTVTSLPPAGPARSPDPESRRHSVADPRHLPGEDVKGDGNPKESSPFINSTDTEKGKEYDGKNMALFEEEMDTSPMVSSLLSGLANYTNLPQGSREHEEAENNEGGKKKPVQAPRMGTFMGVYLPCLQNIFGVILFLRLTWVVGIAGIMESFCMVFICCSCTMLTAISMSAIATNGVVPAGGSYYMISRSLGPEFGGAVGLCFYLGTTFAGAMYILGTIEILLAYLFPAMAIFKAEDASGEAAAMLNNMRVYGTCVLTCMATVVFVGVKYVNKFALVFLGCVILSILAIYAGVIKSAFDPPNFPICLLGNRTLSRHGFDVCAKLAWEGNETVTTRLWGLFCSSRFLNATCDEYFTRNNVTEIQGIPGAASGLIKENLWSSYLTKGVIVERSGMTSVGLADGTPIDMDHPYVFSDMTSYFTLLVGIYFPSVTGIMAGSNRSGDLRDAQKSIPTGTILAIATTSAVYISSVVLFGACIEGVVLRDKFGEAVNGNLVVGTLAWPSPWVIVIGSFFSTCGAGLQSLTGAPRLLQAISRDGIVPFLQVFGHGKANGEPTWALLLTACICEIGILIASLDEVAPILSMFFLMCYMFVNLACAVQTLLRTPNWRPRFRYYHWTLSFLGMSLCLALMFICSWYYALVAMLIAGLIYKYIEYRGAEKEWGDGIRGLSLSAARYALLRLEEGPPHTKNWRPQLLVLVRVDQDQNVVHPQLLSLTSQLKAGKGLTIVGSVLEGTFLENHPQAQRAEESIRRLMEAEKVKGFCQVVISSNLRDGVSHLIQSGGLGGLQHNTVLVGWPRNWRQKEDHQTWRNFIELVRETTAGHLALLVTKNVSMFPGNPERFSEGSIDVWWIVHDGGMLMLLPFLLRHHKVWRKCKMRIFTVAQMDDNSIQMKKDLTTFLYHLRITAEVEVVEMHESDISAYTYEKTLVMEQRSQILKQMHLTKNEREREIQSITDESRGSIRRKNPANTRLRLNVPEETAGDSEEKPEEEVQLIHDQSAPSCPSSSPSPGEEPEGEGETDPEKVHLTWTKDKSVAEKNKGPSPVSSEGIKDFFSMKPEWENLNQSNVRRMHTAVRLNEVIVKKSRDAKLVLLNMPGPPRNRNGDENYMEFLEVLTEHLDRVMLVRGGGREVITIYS
# KCNQ1 block – inhibitors of human KCNQ1 channel, primary screen, cell-based, thallium flux, high-throughput; B-score at 10 µM; CHO-K1 KCNQ1, FluxOR thallium flux fluorescence; stronger effect = higher value; 310,000 compounds, 1.3% hits; Potassium voltage-gated channel subfamily KQT member 1 (Homo sapiens), P51787;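 active = compounds whose thallium flux B-score, printed positive for inhibition, exceeds three library SD while starting fluorescence stays within three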;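 also: channel opened by potassium depolarization with thallium stimulus after 20 min compound exposure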
# hERG protect – hERG rescue from dofetilide block, primary screen, cell-based, CHO-hERG, FluxOR thallium flux, dofetilide IC70 | Voltage-gated inwardly rectifying potassium channel KCNH2 (Homo sapiens), Q12809 | dofetilide IC70 present | activation (rescue from dofetilide block), less the hit threshold, % at 10 µM | 310,000 compounds, 0.51% hits | AID 1511, 2009;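 active = activation above the mean of controls blocked by dofetilide plus 5 SD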;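 also: thallium influx through hERG after potassium depolarization seen as dye fluorescence rise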
# JMH597 growth rt – Vibrio harveyi growth inhibition, confirmation, counter-screen for AI-2 quorum sensing project, JMH597 strain, OD600 absorbance | 9 h; lacks LuxN and CqsS sensors | 750 compounds, 1% hits | shares compounds with AI-2 QS modul | growth inhibition, % at 7.5 µM;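 active = every replicate shows growth inhibition above 50%; inconclusive = at least half, but not all, replicates pass that cutoff; inactive = fewer than half of replicates pass it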
# BB721 lum counter – luminescence inhibition in constitutive-on V. harveyi, confirmation, counter-screen for LuxS inhibitor project, strain BB721, luminescence readout | Vibrio harveyi BB721 luminescence, 9 h | AID 2727, 2010 | 750 compounds, 95% hits | inhibition, % at 7.5 µM | shares compounds with AI-2 QS modul;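 active = inhibition above about 80% in every replicate, not just on average, limit read from the data; inconclusive = at least half of replicates past the limit, but not all; inactive = fewer than half of replicates past the limit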
# BB721 growth rt – growth inhibition of V. harveyi BB721, confirmation, cytotoxicity control for AI-2 quorum sensing inhibitors, strain BB721, absorbance OD600 | growth inhibition, % at 7.5 µM | Vibrio harveyi BB721 growth, 9 h | shares compounds with AI-2 QS modul | AID 2728, 2010 | 750 compounds, 3% hits;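 active = every replicate shows growth inhibition above 50%; inconclusive = at least half but not all replicates above 50% inhibition; inactive = under half of replicates above 50% inhibition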
# AI-2 QS JMH597 – Vibrio harveyi AI-2 signaling luminescence modulation – JMH597 strain, confirmation | shares compounds with AI-2 QS modul | Vibrio harveyi JMH597 AI-2 quorum sensing luminescence, 9 h; luxN and CqsS knockout, AI-2 only | inhibition, % at 7.5 µM | 750 compounds, 97% hits | AID 2736, 2010;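 active = every replicate shows more than 75% inhibition of signal versus neutral control wells; inconclusive = half to three quarters of replicates exceed 75% inhibition; inactive = fewer than half of replicates exceed 75% inhibition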
# An asterisk follows results filed as active; i = inactive; ? = inconclusive; · = no result shown. This is a sample that favours compounds with a hit; in the whole collection about 4.2% have one here.
SMILES,KCNQ1 pot,AI-2 QS modul,SUMO Mot1 rescue,Cl transport mod,KCNQ1 block,hERG protect,JMH597 growth rt,BB721 lum counter,BB721 growth rt,AI-2 QS JMH597
COc1ccc(/C=N/Nc2ccc(C(=O)O)cc2)cc1OC,i,-93*,-23,0.007,i,-11,-9,96*,7,97*
O=C(NCc1ccc(Cl)cc1)c1cc2ccccn2n1,i,-84*,-4,0.13,i,-8,36,92*,25,95*
COC(=O)Cn1nc(C)c2ccccc2c1=O,i,-15,-5,0.092,i,-3,·,·,·,·
O=C(COn1nnc2ccc(Cl)cc21)NCc1ccccc1,i,-89*,12,·,i,-6,4,96*,-5,97*
CCN(CC(=O)Nc1cccc(OC)c1)CC(=O)Nc1ccc(C)cc1Cl,i,21,0,-0.083,i,-13,·,·,·,·
CCn1c(SCC(=O)Nc2nc3ccc(OC)cc3s2)nc2c1c(=O)n(C)c(=O)n2C,i,23,16,-1.6,i,-16,·,·,·,·
O=Cc1cc(Br)c(OC(=O)N2CCOCC2)c(Br)c1,i,-2,8,·,i,-4,·,·,·,·
COc1ccc(S(=O)(=O)Nc2ccc(Nc3ccccc3)cc2)cc1,i,-97*,32,·,i,-6,68*,100*,46,100*
COc1ccc(/C=C/C(=O)Oc2cc(O)cc(O)c2)cc1,i,-95*,263,-0.58,i,-10,-8,98*,-20,99*
CC(C)CCNC(=O)CN1C(=O)NC(c2ccccc2)(c2ccccc2)C1=O,i,-92*,32,·,i,-1,7,90*,8,95*
COC(=O)c1ccc(C)c(NC(=O)Cn2cnc3ccccc3c2=O)c1,i,-86*,-8,·,i,-4,-16,94*,-18,96*
Nc1nc(SCC(=O)c2ccc(Oc3ccccc3)cc2)n[nH]1,i,-94*,-21,-1.5,i,-13,15,97*,-86,98*
O=C(COC(=O)c1ccc(Br)o1)Nc1nc2ccccc2s1,i,?,37,-0.081,i,-4,16,93*,24,95*
Clc1cccc(CSc2ccc(-c3ccco3)nn2)c1,i,-4,20,-0.38,i,-11,·,·,·,·
C=CCN(CC=C)C(=S)Nc1cc(Cl)ccc1OC,i,7,·,-0.2,i,1,·,·,·,·
COc1ccc(/C=C/C(=O)N(C)c2ccccc2C(=O)O)cc1,i,6,10,2.1,i,-10,·,·,·,·
CCCCC(=O)NC(=S)Nc1ccc(S(=O)(=O)N2CCCC2)cc1,i,-84*,·,0.26,i,-6,17,86*,5,92*
O=c1/c(=C/c2ccccn2)sc2n1CN(c1ccccc1)CN=2,i,25,5,0.23,i,-4,·,·,·,·
N/C(=N\OC(=O)CCc1ccccc1)c1ccccc1Cl,i,-85*,-1,1.4,i,-7,9,92*,4,92*
O=C(CNC(=O)c1cccc(Br)c1)N/N=C/c1cccs1,i,-83*,-3,·,i,-7,-30,91*,-18,91*
O=S(=O)(c1ccc(Br)s1)n1cccn1,i,-91*,-4,0.75,i,-13,18,98*,-30,100*
Cc1ccc(/C=N/Nc2ccc(C(=O)O)cc2)o1,i,-91*,-8,-0.41,i,-3,4,97*,22,98*
Cc1ccc(/C=C(\C#N)C(=O)N2CCCC2)c(C)c1,i,2,-18,-0.52,i,-9,·,·,·,·
Cc1cccc(-c2nnc(SCc3ccccc3)o2)c1,i,-89*,·,0.18,i,-12,43,96*,?,97*
CCOc1ccc(NC(=O)COC(=O)C2C3CC4OC(=O)C2C4C3)cc1 (stereo not given),i,31,14,·,i,-7,·,·,·,·
SMILES,KCNQ1 pot,AI-2 QS modul,SUMO Mot1 rescue,Cl transport mod,KCNQ1 block,hERG protect,JMH597 growth rt,BB721 lum counter,BB721 growth rt,AI-2 QS JMH597
CC(C)c1ccc(CNC(=O)CCc2ccccc2)cc1,i,-89*,-3,-0.4,i,-14,12,96*,1,97*
Cc1ncoc1C(=O)Nc1ccc(Oc2ccccc2)cc1,i,-96*,-3,·,i,-22,15,99*,6,99*
CC1(C)C(c2ccccc2)=[N+]([O-])CN1O,i,19,-2,·,i,-11,·,·,·,·
CNc1nc(SC(C)C(=O)Nc2ccc(Cl)c(Cl)c2)nc(N2CCOCC2)n1 (stereo not given),i,-3,-2,1.4,i,-2,·,·,·,·
O=C(NCc1nc(-c2ccccc2)no1)c1ccc(Br)o1,i,-95*,19,0.57,i,-6,-24,98*,-28,99*
CC(=O)c1cccc(NC(=S)NC2CCCCCCC2)c1,i,5,1,·,i,-11,·,·,·,·
